Experimental data reported in ChEMBL document CHEMBL4028810, “Synthesis and biological evaluation of novel chalcone derivatives as a new class of microtubule destabilizing agents” (Eur J Med Chem, 2017).
Calls of active or inactive are those of the source. The rule behind the calls is not given here.

Experiments:
NCI-H460 [1] = experiment: Disruption of mitochondrial membrane potential in human NCI-H460 cells assessed as collapse of mitochondrial membrane potential at 10 uM after 24 hrs by JC-1 staining based flow cytometric method (reference value: 1.98%); format: functional
Procedure, shortened: (§1)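 NCI-H460 cells were treated 24 h at 5 or 10 µM, with untreated cells as control. The medium was replaced, and the JC-1 probe was added 20 min later. Cells were then pelleted at 2000 rpm, washed twice in ice-cold PBS and analysed by flow cytometry with excitation at 488 nm and emission at 530 and 590 nm.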

Sus scrofa = organism: Sus scrofa; experiment: Inhibition of porcine brain tubulin polymerization at 15 uM measured at 1 min interval for 40 mins by spectrophotometric method
Procedure, shortened: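 Purified brain tubulin, final 3.0 mg/mL, was added to start the reaction in 80 mM PIPES pH 6.9, 2.0 mM MgCl₂, 0.5 mM EGTA, 1 mM GTP and 10.2% glycerol, with the other components prewarmed to 37 °C. Compounds were tested at 10 or 15 µM. Polymerization at 37 °C was followed as absorbance at 340 nm over 40 min.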

NCI-H460 [2] = experiment: Induction of apoptosis in human NCI-H460 cells assessed as increase in ROS generation after 24 hrs by DCFH-DA staining based flow cytometric method; format: functional, cell-based
Procedure, shortened: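 NCI-H460 cells in six-well plates were treated 24 h at 5 or 10 µM, with untreated cells as control. Cells were pelleted at 2000 rpm, washed twice in ice-cold PBS and resuspended in 10 µM DCFH-DA in cell-free medium for 20 min at 37 °C in the dark. After two more PBS washes, fluorescence was read by flow cytometry.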

NCI-H460 [3] = experiment: Cell cycle arrest in human NCI-H460 cells assessed as accumulation at S-phase at 5 uM after 48 hrs by propidium iodide staining based flow cytometric method (reference value: 21.79%); format: functional
NCI-H460 [4] = experiment: Disruption of mitochondrial membrane potential in human NCI-H460 cells assessed as collapse of mitochondrial membrane potential at 5 uM after 24 hrs by JC-1 staining based flow cytometric method (reference value: 1.98%); format: functional; procedure, shortened: as §1
A549/TR = experiment: Cytotoxicity against human A549/TR cells after 48 hrs by MTT assay; format: functional, cell-based
Procedure, shortened: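 Log-phase cells were seeded at about 1 × 10⁵ cells/mL in 96-well plates and allowed to settle 12 h at 37 °C in 5% CO₂. Compounds were added at five concentrations for 48 h. Absorbance was read at dual wavelength 570/630 nm. Survival was expressed as a percentage of control, and IC50 was calculated by the Bliss method (n = 5). Each test was run in triplicate.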

[5] = Resistant factor, ratio of IC50 for human A549/TR cells to IC50 for human A549 cells; format: functional
Procedure, shortened: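 The resistance index is IC50 on the paclitaxel-resistant line divided by IC50 on the parental sensitive line (A549 or HeLa). Both IC50 values come from the 48 h, five-concentration growth assay with 570/630 nm absorbance read-out and Bliss-method calculation.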

NCI-H460 [6] = experiment: Induction of apoptosis in human NCI-H460 cells assessed as appearance of hyper-condensed nuclei after 24 hrs by Hoechst 33258 staining based fluorescence assay; format: functional, cell-based
Procedure, shortened: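 NCI-H460 cells were treated 24 h at 5 or 10 µM, with untreated cells as control. Nuclei were stained with Hoechst 33258 and inspected by fluorescence for chromatin condensation.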

NCI-H460 [7] = experiment: Induction of apoptosis in human NCI-H460 cells assessed as late apoptotic cells at 5 uM after 24 hrs by Annexin V-FITC/propidium iodide staining based flow cytometric method (reference value: 0.839%); format: functional

Structure (SMILES): COc1ccc(/C=C/C(=O)c2cc(OC)c(OC)c(OC)c2)cc1OCC(=O)Nc1ccccc1Cl
- Activity (NCI-H460 [1]): 4.86%
- inhibition (Sus scrofa): Active
- Activity (NCI-H460 [2]): Dose-dependent effect
- Activity (NCI-H460 [3]): 29%
- Activity (NCI-H460 [4]): 3.13%
- IC50 (A549/TR): 6.25 µM
- Ratio IC50 [5]: 1.2
- Activity (NCI-H460 [6]): Dose-dependent effect
- Activity (NCI-H460 [7]): 3.45%
